In one series the test system is MDA-MB-468 (EGFR+) cells. The experiment in a line: MTT cell viability assay. The series is classed as cell-based. Conditions: neat CD, up to concentrations as high as 100 μM. The essentials: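 MDA-MB-468 cells were treated with test compound alone or as cyclodextrin complexes, then read out by MTT. Complex stocks were made by shake-flask and passed through a 0.45 μm filter. […] Values are the mean of 10 replicates ± standard deviation.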
(Tetrazolium dyes change colour on reduction, which living cells bring about.)

Series [1] can be described thus: Phase-solubility study of tcyDTDO with BCD. As to conditions: BCD with saturated tcyDTDO, 25.0 °C. The class given is physicochemical.
For series [2] the following is noted: cited from earlier work.
The conditions of series [3]: advertised; ref Millipore Sigma; cited from earlier work.

Turning to `OC[C@H]1O[C@@H]2O[C@H]3[C@H](O)[C@@H](O)[C@@H](O[C@H]4[C@H](O)[C@@H](O)[C@@H](O[C@H]5[C@H](O)[C@@H](O)[C@@H](O[C@H]6[C@H](O)[C@@H](O)[C@@H](O[C@H]7[C@H](O)[C@@H](O)[C@@H](O[C@H]8[C@H](O)[C@@H](O)[C@@H](O[C@H]1[C@H](O)[C@H]2O)O[C@@H]8CO)O[C@@H]7CO)O[C@@H]6CO)O[C@@H]5CO)O[C@@H]4CO)O[C@@H]3CO` [BCD, beta-cyclodextrin], in the series with MDA-MB-468 (EGFR+) cells, the “Effect on cell viability” value is “did not have any significant adverse effect on cell viability”. Besides, the “Highest achievable concentration of CD in solution” value in series [1] came to 4.43 mM. In series [2], the “Cavity volume, literature” value was 262 Å^3.

With `CC(O)COC[C@H]1O[C@@H]2O[C@H]3[C@H](O)[C@@H](O)[C@@H](O[C@H]4[C@H](O)[C@@H](O)[C@@H](O[C@H]5[C@H](O)[C@@H](O)[C@@H](O[C@H]6[C@H](O)[C@@H](O)[C@@H](O[C@H]7[C@H](O)[C@@H](O)[C@@H](O[C@H]8[C@H](O)[C@@H](O)[C@@H](O[C@H]1[C@H](O)[C@H]2O)O[C@@H]8COCC(C)O)O[C@@H]7COCC(C)O)O[C@@H]6COCC(C)O)O[C@@H]5COCC(C)O)O[C@@H]4COCC(C)O)O[C@@H]3COCC(C)O` (stereo partly drawn) [HPB, 2-hydroxypropyl-beta-cyclodextrin], the “Effect on cell viability” value in the series on MDA-MB-468 (EGFR+) cells was “did not have any significant adverse effect on cell viability”. Further, in series [3], the Solubility in water result is reported as “roughly 45 g per 100 mL”.

The values are drawn from article PMC12124217 (RSC Medicinal Chemistry, 2025).
